Assay results taken from the EternaBench riboswitch data.

Legend:
MS2 coat protein [1] = assay: apparent Kd, MS2 coat protein; higher = weaker binding; RNA-MaP array; theophylline 2 mM where present
In short: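 On Illumina sequencing-chip clusters, designs were transcribed by stalled E. coli RNA polymerase and titrated with SNAP-549-labelled MS2 coat protein (0.7 or 1.5 nM, doubling to 3 µM), without and then with constant ligand, in 100 mM Tris-HCl pH 7.5, 80 mM KCl, 4 mM MgCl2, BSA, DTT, yeast tRNA and Tween-20. Apparent Kd is the median of filtered per-cluster curve fits to green signal normalised to red-channel RNA signal and control-cluster median Fmax.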

MS2 coat protein [2] = assay: apparent Kd, MS2 coat protein; higher = weaker binding; RNA-MaP array
In short: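 Incubations were done at room temperature with fluorescently labeled MS2 coat protein at 1.5 nM to 3 μM and designed RNAs transcribed on an Illumina sequencing chip from sequenced DNA templates, with or without input ligand. Apparent Kd is the median of binding curves fitted for each cluster. Designs with fewer than 10 measured clusters were excluded.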

[3] = designed as: OFF switch for theophylline, no ligand
[4] = ligand present: theophylline, designed as: OFF switch for theophylline
[5] = designed as: ON switch for theophylline, no ligand
[6] = ligand present: theophylline, designed as: ON switch for theophylline
[7] = designed as: OFF switch for flavin mononucleotide, no ligand
[8] = ligand present: flavin mononucleotide, designed as: OFF switch for flavin mononucleotide
[9] = designed as: ON switch for flavin mononucleotide, no ligand
[10] = ligand present: flavin mononucleotide, designed as: ON switch for flavin mononucleotide

Sequence | apparent Kd (MS2 coat protein [1]; [3]) [nM] | apparent Kd (MS2 coat protein [1]; [4]) [nM] | apparent Kd (MS2 coat protein [1]; [5]) [nM] | apparent Kd (MS2 coat protein [1]; [6]) [nM] | also measured
UGGUCACUAGGAGAUACCAGCCGACAUGAGGAUCACCCAUGUAACCGGCGUCCUCCCUUAGGCCCUUGGCAGCUCGUAGUUGCUC | 12.2 | 156 | – | – | –
AACAUGAGGAUCACCCAUGUAAAAUGGGAUACCAGAGACGAAAGUCUCCCUUGGCAGCCCACUGCCUCCUUUACGAAAGUAGAGG | – | – | 31.6 | 18.2 | –
GGUCUCUGGAGCGAUACCAGCUUGAGUGUACUGGCCAGGUACAUGAGGAUCACCCAUGUAAGCCCUUGGCAGCGCUGCAGAGACC | 10.1 | 29.1 | – | – | –
GAUGAACUAUUCGAUACCAGACUACAUGAGGAUCACCCAUGUGUGUCAAUUUCUCAGUCAGUCCCUUGGCAGCGAAUAGUUUAUC | 38.2 | 54.3 | – | – | –
AAACAUUGCUGCGAUACCAGACAUGAGGAUCACCCAUGUACCAAGAAAACGUACAUAAAUGUCCCUUGGCAGCGCAGCAAUGAAA | 498 | 1290 | – | – | –
UAUAUAUAUAUUGAUACCAGCAGAGAAAACGUAUAUCCUAACAUGAGGAUCACCCAUGUAUGCCCUUGGCAGCGAUAUAUAUAUA | 24.3 | 31.4 | – | – | –
UGUAUGUGAUGUGAUACCAGUCCAAUACUGGUAACAUGAGGAUCACCCAUGUAAUGAUGGGACCCUUGGCAGCACAUCGCAUACU | – | – | 212 | 111 | –
CAGAGCUACCGGGAUACCAGAAUUGGUAUUCCUAUAUUUCUUACAUGAGGAUCACCCAUGUUCCCUUGGCAGCUUGGUAGCUCUG | 80.9 | 446 | – | – | –
AUUAAUAGUUGUGAUACCAGACGAACAUGAGGAUCACCCAUGUAACUUUUAGGUGUUGUAGUCCCUUGGCAGCACUAUGUAGUUA | – | – | 40 | 33.7 | –
ACAUGAGGAUCACCCAUGUGAAGGCACGAUACCAGCUGAUCCCGUGGCCCUUGGCAGCGUCCGGUUUGGUCCGGCGGAUGAGACG | – | – | 24.1 | 24.9 | –
AUUAAUAGUUGUGAUACCAGACUUACAUGAGGAUCACCCAUGUUACUUAAGUGUUUUGAUGUCCCUUGGCAGCACUGUUUAGUUA | – | – | 25.5 | 13.4 | –
UAUAUAUAUAUUGAUACCAGCAGAGAAAACGUUUAUCCUAACAUGAGGAUCACCCAUGUAUGCCCUUGGCAGCGAUAUAUAUAUA | 24.5 | 32.5 | – | – | –
ACAUGAGGAUCACCCAUGUCACGGCACGAUACCAGCUGAUCCGGUGGCCCUUGGCAGCGUGACGUUUGGUCCCGCGGAUCACACG | – | – | 75.4 | 38.6 | –
AAUAUAAAAUAAAGAAAAUUUAUAUCUGAUACCAGACUCUCAUGGGUCCCUUGGCAGCAGUAACAUGAGGAUCACCCAUGUAUUA | – | – | 114 | 16.5 | –
UGUAUGUGAUCUGAUACCAGUCCAACUGGUAAAACAUGAGGAUCACCCAUGUAAAAUUGGGACCCUUGGCAGCAGAUCGCAUACU | – | – | 534 | 28.4 | –
ACGGAGAUUGCUAAAUGUUGGCGAGCGGAUACCAGCCUAUUAUUGGGCCCUUGGCAGCCGACAUGAGGAUCACCCAUGUAAACAA | – | – | 79 | 126 | –
AGACAUGAGGAUCACCCAUGUAGUACGGAUACCAGAUCCAGAUGCGUCCCUUGGCAGCUGUAGUACAGCGUUACGUCGCUCAUAG | 25.2 | 61 | – | – | –
CUCUGAGUCCGCAAGGACUCAGAGGCGGAUACCAGCGAGGUCCAUCGCCCUUGGCAGCCGAACAUGAGGAUCACCCAUGUCGGUA | – | – | 10.4 | 14.8 | –
AGCCCUGUACUAGAUACCAGCUACAUGAGGAUCACCCAUGUGCGUCAAGACUGACUGUGUAGCCCUUGGCAGCUGCUCGCAUGUA | 22.1 | 32.2 | – | – | –
AGGAACAUGAGGAUCACCCAUGUAAGCGAUACCAGUGAUAUGUUGCGCCCUUGGCAGCGCAAGUGUGUGUGAAAGAUGUAAGAUU | 16.5 | 33.4 | – | – | –
ACACAAACAGAAGGAUAUUUCACCAACAAGUCGAAAGAAGGUCUAGUACAUGAGGAUCACCCAUGUCUCAGUACAUCGCCGGUU | – | – | – | – | apparent Kd (MS2 coat protein [2]; [7]): 33.7 nM; apparent Kd (MS2 coat protein [2]; [8]): 30.9 nM
GGGCGUGGAGUAGGAUAUCCUGUAUACAUGAGGAUCACCCAUGUACAUAUCUAGUAUUACCGUUUGGAGAAGGACUGUUGGGCU | – | – | – | – | apparent Kd (MS2 coat protein [2]; [9]): 11.5 nM; apparent Kd (MS2 coat protein [2]; [10]): 9.71 nM
AAUUAUACAUGAGGAUCACCCAUGUCAAAUAUUGAUAGCUGGCAGGAUAUGAUAGAGACGGAAACUCAGAAGGGCCCGAUGAAC | – | – | – | – | apparent Kd (MS2 coat protein [2]; [9]): 15 nM; apparent Kd (MS2 coat protein [2]; [10]): 12.6 nM
CUUCAACAUGAGGAUCACCCAUGUAAGGAUAUCUGCCUCACAGCACCAAAGUGCGGGAAGAGAAGGUACGUAGU | – | – | – | – | apparent Kd (MS2 coat protein [2]; [7]): 15.4 nM; apparent Kd (MS2 coat protein [2]; [8]): 14.5 nM
ACGUGACACGAGAAGGGUCUUAAAUGUUGAUUGACAGGAUAUCGUUCCCACGAUACAUAGACGGACAUGAGGAUCACCCAUGUG | – | – | – | – | apparent Kd (MS2 coat protein [2]; [9]): 85.8 nM; apparent Kd (MS2 coat protein [2]; [10]): 30.3 nM
CGCAGCAUCUAGAAGGGCGAAUCAACAAUACAACUAGUGAACAUGAGGAUCACCCAUGUAAUGACGCAGGAUAUAGUAGCAAAG | – | – | – | – | apparent Kd (MS2 coat protein [2]; [9]): 26.5 nM; apparent Kd (MS2 coat protein [2]; [10]): 13.7 nM
